≈ marks a conversion by molar mass, not a printed value.
Experiments:
[1] = Drug activation in metronidazole-susceptible Helicobacter pylori RIG 117 J0 lysate
[2] = Drug activation in metronidazole-susceptible Helicobacter pylori 10593/2 lysate
[3] = Drug activation in metronidazole-resistant Helicobacter pylori CAS 015 J56 lysate harboring rdxA L132stop and frxA L39stop mutant genes; assay type: organism-based
[4] = Drug activation in metronidazole-susceptible Helicobacter pylori CAS 015 J0 lysate
[5] = Drug activation in metronidazole-resistant Helicobacter pylori RIG 117 J56 lysate
[6] = Drug activation in metronidazole-susceptible Helicobacter pylori HER 126 V1 lysate
[7] = Drug activation in metronidazole-resistant Helicobacter pylori HER 126 V4 lysate
[8] = Drug activation in metronidazole-resistant Helicobacter pylori 10593a/2 lysate
[9] = test system: Helicobacter pylori; experiment: Antimicrobial activity against compound-resistant Helicobacter pylori HER 126 V4 by Etest; assay type: functional
Outline: (§1)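 Metronidazole susceptibility by Etest, repeated in triplicate, on clinical matched-pair isolates collected after failed metronidazole treatment. Strains were grown at 37°C either microaerobically (5% CO2, 5% O2, 90% N2) or aerobically (5% CO2 in air). Isolates were called resistant above a threshold of 8 µg ml–1.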

[10] = test system: Helicobacter pylori; experiment: Antimicrobial activity against Helicobacter pylori CAS 015 J0 by Etest; assay type: functional
Outline: (§2)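 Etest MIC determination, repeated in triplicate. Strains were grown at 37°C, either aerobically (5% CO2 in air) or microaerobically (5% CO2, 5% O2, 90% N2). Strains were classed as susceptible or resistant using a resistance threshold of 8 µg ml–1, following clinical practice.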

[11] = test system: Helicobacter pylori; experiment: Prodrug activation in compound-resistant Helicobacter pylori RIG 117 J56 lysate harboring rdxA R16C and frxA A40stop mutant genes assessed as compound reduction under oxygenated microaerobic condition per mg of protein; assay type: organism-based; details: in vivo
Outline: (§3)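 Lysates of H. pylori strains grown at 37°C, either aerobically (5% CO2 in air) or microaerobically (5% CO2, 5% O2, 90% N2), with Mtr and NADH as substrates for reduction activity. Some lysate samples were argon-treated to displace oxygen. Protein content was measured by bicinchoninic acid microtiter assay.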

[12] = test system: Helicobacter pylori; experiment: Antimicrobial activity against compound-resistant Helicobacter pylori 10593a/2 harboring rdxA C177stop mutant gene by Etest; assay type: functional; outline: as §1
[13] = test system: Helicobacter pylori; experiment: Prodrug activation in Helicobacter pylori CAS 015 J0 lysate assessed as compound reduction under oxygenated aerobic condition per mg of protein; outline: as §3
[14] = test system: Helicobacter pylori; experiment: Prodrug activation in Helicobacter pylori HER 126 V1 lysate assessed as compound reduction under oxygenated aerobic condition per mg of protein; details: in vivo
Outline: (§4)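 Metronidazole reduction was measured in lysate suspensions with Mtr and NADH as substrates. Cells were grown at 37°C either aerobically (5% CO2 in air) or microaerobically (5% CO2, 5% O2, 90% N2). Lysate samples were either argon-treated to displace oxygen or left untreated. Rates were expressed per mg protein, with protein determined by the bicinchoninic acid method.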

[15] = test system: Helicobacter pylori; experiment: Prodrug activation in Helicobacter pylori HER 126 V1 lysate assessed as compound reduction under oxygenated microaerobic condition per mg of protein; details: in vivo; outline: as §4
[16] = test system: Helicobacter pylori; experiment: Prodrug activation in Helicobacter pylori RIG 117 J0 lysate assessed as compound reduction under argonized aerobic condition per mg of protein; details: in vivo; outline: as §4
[17] = test system: Helicobacter pylori; experiment: Prodrug activation in Helicobacter pylori 10593/2 lysate assessed as compound reduction under argonized aerobic condition per mg of protein; outline: as §4
[18] = test system: Helicobacter pylori; experiment: Antimicrobial activity against Helicobacter pylori RIG 117 J0 by Etest; assay type: functional; outline: as §2
[19] = test system: Helicobacter pylori; experiment: Prodrug activation in compound-resistant Helicobacter pylori 10593a/2 lysate harboring rdxA C177stop mutant gene assessed as compound reduction under oxygenated aerobic condition per mg of protein; outline: as §3
[20] = test system: Helicobacter pylori; experiment: Prodrug activation in Helicobacter pylori 10593/2 lysate assessed as compound reduction under argonized microaerobic condition per mg of protein; outline: as §4
[21] = test system: Helicobacter pylori; experiment: Antimicrobial activity against compound-resistant Helicobacter pylori RIG 117 J56 harboring rdxA R16C and frxA A40stop mutant genes by Etest; assay type: functional; outline: as §1
[22] = test system: Helicobacter pylori; experiment: Antimicrobial activity against Helicobacter pylori 10593/2 by Etest; assay type: functional; outline: as §1
[23] = test system: Helicobacter pylori; experiment: Antimicrobial activity against Helicobacter pylori HER 126 V1 by Etest; assay type: functional; outline: as §1
[24] = test system: Helicobacter pylori; experiment: Prodrug activation in Helicobacter pylori HER 126 V1 lysate assessed as compound reduction under argonized microaerobic condition per mg of protein; outline: as §3
[25] = test system: Helicobacter pylori; experiment: Prodrug activation in Helicobacter pylori HER 126 V1 lysate assessed as compound reduction under argonized aerobic condition per mg of protein; outline: as §4
[26] = test system: Helicobacter pylori; experiment: Prodrug activation in Helicobacter pylori CAS 015 J0 lysate assessed as compound reduction under oxygenated microaerobic condition per mg of protein; outline: as §3
[27] = test system: Helicobacter pylori; experiment: Prodrug activation in compound-resistant Helicobacter pylori HER 126 V4 lysate assessed as compound reduction under oxygenated microaerobic condition per mg of protein; details: in vivo; outline: as §3
[28] = test system: Helicobacter pylori; experiment: Prodrug activation in Helicobacter pylori 10593/2 lysate assessed as compound reduction under oxygenated aerobic condition per mg of protein; outline: as §3
[29] = test system: Helicobacter pylori; experiment: Prodrug activation in Helicobacter pylori CAS 015 J0 lysate assessed as compound reduction under argonized microaerobic condition per mg of protein; outline: as §4
[30] = test system: Helicobacter pylori; experiment: Prodrug activation in compound-resistant Helicobacter pylori CAS 015 J56 lysate harboring rdxA L132stop and frxA L39stop mutant genes assessed as compound reduction under oxygenated aerobic condition per mg of protein; outline: as §3
[31] = test system: Helicobacter pylori; experiment: Prodrug activation in Helicobacter pylori 10593a/2 lysate harboring rdxA C177stop mutant gene assessed as compound reduction under oxygenated microaerobic condition per mg of protein; outline: as §3
[32] = test system: Helicobacter pylori; experiment: Prodrug activation in Helicobacter pylori 10593/2 lysate assessed as compound reduction under oxygenated microaerobic condition per mg of protein; outline: as §3
[33] = test system: Helicobacter pylori; experiment: Prodrug activation in compound-resistant Helicobacter pylori 10593a/2 lysate harboring rdxA C177stop mutant gene assessed as compound reduction under argonized microaerobic condition per mg of protein; outline: as §3
[34] = test system: Helicobacter pylori; experiment: Prodrug activation in Helicobacter pylori RIG 117 J0 lysate assessed as compound reduction under oxygenated microaerobic condition per mg of protein; outline: as §3
[35] = test system: Helicobacter pylori; experiment: Prodrug activation in Helicobacter pylori RIG 117 J0 lysate assessed as compound reduction under argonized microaerobic condition per mg of protein; outline: as §4
[36] = test system: Helicobacter pylori; experiment: Prodrug activation in compound-resistant Helicobacter pylori HER 126 V4 lysate assessed as compound reduction under argonized microaerobic condition per mg of protein; outline: as §3
[37] = test system: Helicobacter pylori; experiment: Antimicrobial activity against compound-resistant Helicobacter pylori CAS 015 J56 harboring rdxA L132stop and frxA L39stop mutant genes by Etest; assay type: functional; outline: as §1
[38] = test system: Helicobacter pylori; experiment: Prodrug activation in Helicobacter pylori RIG 117 J0 lysate assessed as compound reduction under oxygenated aerobic condition per mg of protein; details: in vivo; outline: as §4
[39] = test system: Helicobacter pylori; experiment: Prodrug activation in compound-resistant Helicobacter pylori CAS 015 J56 lysate harboring rdxA L132stop and frxA L39stop mutant genes assessed as compound reduction under oxygenated microaerobic condition per mg of protein; outline: as §3
[40] = test system: Helicobacter pylori; experiment: Prodrug activation in Helicobacter pylori CAS 015 J0 lysate assessed as compound reduction under argonized aerobic condition per mg of protein; outline: as §4

For `Cc1cc2nc3c(=O)[nH]c(=O)nc-3n(C[C@H](O)[C@H](O)[C@H](O)COP(=O)(O)OP(=O)(O)OC[C@H]3O[C@@H](n4cnc5c(N)ncnc54)[C@H](O)[C@@H]3O)c2cc1C` [FLAVIN ADENIN DINUCLEOTIDE], the Km [1] was 95 µM, the Km [2] was 2.1 µM and the Km [3] was 24 µM. For the same compound, the Km [4] was 2.4 µM, the Km [5] was 11 µM and the Km [6] was 6 µM. It also gave a Km [7] of 17 µM and a Km [8] of 5 µM.
For `NC(=O)N/N=C/c1ccc([N+](=O)[O-])o1` [NITROFURAZONE], the Km [1] was 8.1 µM, the Km [2] was 2.8 µM and the Km [3] was 3.3 µM. It also gave a Km [4] of 8.8 µM, a Km [5] of 8.5 µM and a Km [6] of 13.1 µM. For the same compound, the Km [7] was 6.8 µM and the Km [8] was 6 µM.
In the case of `Cc1ncc([N+](=O)[O-])n1CCO` [METRONIDAZOLE], the MIC [9] is reported as 64 µg/mL (≈ 374 µM), the MIC [10] is reported as 4 µg/mL (≈ 23.4 µM) and the Activity [11] is reported as 13 nmol/min. It also gave an MIC [12] of 64 µg/mL (≈ 374 µM), an Activity [13] of 18 nmol/min and an Activity [14] of 22 nmol/min. For the same compound, the Activity [15] was 18 nmol/min, the Activity [16] was 33 nmol/min and the Activity [17] was 36 nmol/min. For the same compound, the MIC [18] was 4 µg/mL (≈ 23.4 µM), the Activity [19] was 10 nmol/min and the Activity [20] was 32 nmol/min. The MIC [21] was 32 µg/mL (≈ 187 µM), the MIC [22] was 2 µg/mL (≈ 11.7 µM) and the MIC [23] was 2 µg/mL (≈ 11.7 µM). The Activity [24] was 20 nmol/min, the Activity [25] was 25 nmol/min and the Activity [26] was 15 nmol/min. The Activity [27] was 10 nmol/min, the Activity [28] was 16 nmol/min and the Activity [29] was 29 nmol/min. For the same compound, the Activity [30] was 13 nmol/min, the Activity [31] was 9 nmol/min and the Activity [32] was 14 nmol/min. For the same compound, the Activity [33] was 13 nmol/min, the Activity [34] was 19 nmol/min and the Activity [35] was 32 nmol/min. For the same compound, the Activity [36] was 11 nmol/min, the MIC [37] was 32 µg/mL (≈ 187 µM) and the Activity [38] was 27 nmol/min. It also gave an Activity [39] of 9 nmol/min and an Activity [40] of 31 nmol/min.
